The assay concerns the target Metabotropic glutamate receptor 1 (Rattus norvegicus) (UniProt P23385). The experiment in a line: rat mGlu1 allosteric modulation, glutamate curve shift, profiling panel, selectivity assay for mGlu5 PAM project, calcium fluorescence, HEK293A cells (AID 588736). The settings on record: glutamate CRC shift, at 10 µM; for Emax: measured here: glutamate Emax with compound; for Emin: measured here: glutamate Emin with compound, stronger effect = higher value. The essentials:
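Test system: HEK293A cells expressing rat mGlu1 receptor. Compound dosing: single 10 µM final test compound. Timing: compound added at 1.5 s, glutamate curve at 142 s. Measured by: Fluo4-AM calcium fluorescence. Control set: vehicle-treated glutamate curves as reference for maximal response.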

Each structure is given as a SMILES string. Activity calls are given as the source filed them.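 Rule for the calls: active = compound halving or more than doubling glutamate potency, or top glutamate response under 75% or over 125% of control; inactive = the rest.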

Sequence of Metabotropic glutamate receptor 1 (Rattus norvegicus) (P23385 whole entry, looked up): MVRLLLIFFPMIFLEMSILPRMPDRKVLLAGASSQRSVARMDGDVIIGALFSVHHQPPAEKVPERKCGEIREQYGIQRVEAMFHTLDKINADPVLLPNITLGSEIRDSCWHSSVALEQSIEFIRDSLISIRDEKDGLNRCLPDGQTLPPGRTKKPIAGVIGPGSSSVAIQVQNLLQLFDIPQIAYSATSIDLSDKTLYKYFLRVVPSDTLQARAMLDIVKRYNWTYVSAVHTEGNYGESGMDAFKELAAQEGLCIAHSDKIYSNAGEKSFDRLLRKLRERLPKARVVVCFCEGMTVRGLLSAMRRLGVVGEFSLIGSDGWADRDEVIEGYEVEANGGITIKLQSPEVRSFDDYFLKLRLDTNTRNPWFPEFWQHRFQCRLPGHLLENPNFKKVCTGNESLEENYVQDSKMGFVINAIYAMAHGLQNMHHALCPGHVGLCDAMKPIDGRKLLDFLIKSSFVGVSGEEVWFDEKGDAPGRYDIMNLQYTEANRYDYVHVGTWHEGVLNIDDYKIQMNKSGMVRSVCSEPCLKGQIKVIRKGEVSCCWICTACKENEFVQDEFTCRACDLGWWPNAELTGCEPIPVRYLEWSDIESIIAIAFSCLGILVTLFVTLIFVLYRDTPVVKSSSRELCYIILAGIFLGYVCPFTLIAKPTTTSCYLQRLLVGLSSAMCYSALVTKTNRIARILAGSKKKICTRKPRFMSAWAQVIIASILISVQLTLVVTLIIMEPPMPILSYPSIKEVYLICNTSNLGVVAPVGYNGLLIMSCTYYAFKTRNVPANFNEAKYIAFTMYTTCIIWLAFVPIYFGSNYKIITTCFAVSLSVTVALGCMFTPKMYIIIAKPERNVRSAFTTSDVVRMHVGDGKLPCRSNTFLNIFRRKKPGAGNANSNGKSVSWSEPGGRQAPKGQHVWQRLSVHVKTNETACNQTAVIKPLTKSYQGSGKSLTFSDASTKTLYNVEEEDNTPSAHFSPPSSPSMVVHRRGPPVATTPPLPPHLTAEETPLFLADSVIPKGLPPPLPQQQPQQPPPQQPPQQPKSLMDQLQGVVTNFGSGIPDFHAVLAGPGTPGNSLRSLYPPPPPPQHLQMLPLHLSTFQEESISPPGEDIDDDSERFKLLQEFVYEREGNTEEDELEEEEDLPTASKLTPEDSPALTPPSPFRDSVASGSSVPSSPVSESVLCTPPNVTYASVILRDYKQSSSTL

Regarding `CC1(NC(=O)c2ccc(C#Cc3cccc(F)c3)cn2)COC1`, the fold shift was 0.93 (inactive), the Emax was determined as 91% and the Emin came out at 1%.

Take `C[C@@H](NC(=O)c1ccc(C#Cc2cccc(F)c2)cn1)C(C)(C)O`: the fold shift is 1.43 (inactive), the Emax worked out at 94% and the Emin amounted to 1%.

What is called Emax is the size of the effect at its maximum, as opposed to the concentration needed.

Values taken from PubChem BioAssay AID588736 (Vanderbilt Specialized Chemistry Center, 2011).
